Published values from different studies.
Lines come from different studies, so protocols differ.
Read-out: cell growth or viability

O=C(c1ccc(Oc2ccc3oc(=O)ccc3c2)c([N+](=O)[O-])c1)C(Cl)Cl — inhibition (NCI-H1650; MTT; 2.5 µM): 96.8%
COc1cccc(CNC[C@@](C)(O)[C@@H]2CC[C@@H](C)C[C@H]2OCc2ccccc2)c1 — inhibition (A2780; MTT; 10 µM; 72 h): 32.9%
COc1ccc(C(=O)Nc2ccc(-n3cc(CNc4nc(OC)nc(OC)n4)nn3)cc2)cc1 — IC50 (Caco-2; MTT; 72 h): 722 nM
O=C(c1ccc(Oc2ccc(OCc3ccccc3)cc2)c([N+](=O)[O-])c1)C(Cl)Cl — inhibition (NCI-H1650; MTT; 2.5 µM): 96.9%
C[C@@H]1CC[C@@H]([C@](O)(CNCc2cccc3ccccc23)COCc2ccccc2)[C@H](OCc2ccccc2)C1 — inhibition (A2780; MTT; 10 µM; 72 h): 90.7%
COc1nc(NCc2cn(-c3ccc(C(=O)Nc4ccc(Br)cc4)cc3)nn2)nc(OC)n1 — IC50 (Caco-2; MTT; 72 h): 674 nM
C[C@@H]1CC[C@@H]([C@](O)(CNCc2ccccc2)COCc2ccccc2)[C@H](OCc2ccccc2)C1 — inhibition (A2780; MTT; 30 µM; 72 h): 91.1%
COc1ccc(NC(=O)c2ccc(-n3cc(CNc4nc(OC)nc(OC)n4)nn3)cc2)cc1 — IC50 (Caco-2; MTT; 72 h): 435 nM
O=C(c1ccc(Oc2ccc(-c3ccccc3)cc2)c([N+](=O)[O-])c1)C(Cl)Cl — inhibition (NCI-H1650; MTT; 2.5 µM): 97.5%
O=C(O)c1ccccc1Nc1cccc(C(F)(F)F)c1 — GI50 (NCI-H28; CCK-8; 72 h): > 40 µM
O=C(c1ccc(Oc2cccc(-c3ccccc3)c2)c([N+](=O)[O-])c1)C(Cl)Cl — inhibition (NCI-H1650; MTT; 2.5 µM): 97.2%
O=C(NO)c1ccc(CNc2nc3cccc(-c4ccc5c(c4)OCO5)n3n2)cc1 — GI50 (TK-10; SRB): 0.52 µM
C[C@@H]1CC[C@@H]([C@](C)(O)CNCc2ccccc2)[C@H](OCc2ccccc2)C1 — inhibition (A2780; MTT; 30 µM; 72 h): 94.3%
O=C(c1ccc(Oc2ccc3c(c2)OCO3)c([N+](=O)[O-])c1)C(Cl)Cl — inhibition (NCI-H1650; MTT; 2.5 µM): 84.4%
C[C@@H]1CC[C@@H]([C@](O)(CNCc2ccc(F)cc2)COCc2ccc(F)cc2)[C@H](OCc2ccc(F)cc2)C1 — inhibition (A2780; MTT; 30 µM; 72 h): 95.3%
COc1cccc2c1C(=O)c1c(O)c3c(c(O)c1C2=O)C[C@@](O)(C(=O)CO)C[C@@H]3O[C@H]1C[C@H](N)[C@H](O)[C@H](C)O1 — viability (Caco-2; MTT; 25 µg/mL; 48 h; serum-free): 31.6%
O=C(c1ccc(Oc2ccc3cc(Br)ccc3c2Cl)c([N+](=O)[O-])c1)C(Cl)Cl — inhibition (NCI-H1650; MTT; 2.5 µM): 97%
C[C@@H]1CC[C@@H]([C@](O)(CNCc2ccccc2)COCc2ccc(F)cc2)[C@H](OCc2ccc(F)cc2)C1 — inhibition (A2780; MTT; 10 µM; 72 h): 95.2%
COc1nc(NCc2cn(-c3ccc(C(=O)Nc4ccc([N+](=O)[O-])cc4)cc3)nn2)nc(OC)n1 — IC50 (Caco-2; MTT; 72 h): 724 nM
COc1ccc(CNC[C@@](C)(O)[C@@H]2CC[C@@H](C)C[C@H]2OCc2ccccc2)cc1 — inhibition (A2780; MTT; 10 µM; 72 h): 42.9%
C=CC(=O)NC1CCN(c2ncc3ncnc(Nc4ccc(Oc5ccc6c(c5)ncn6C)c(C)c4)c3n2)CC1 — EC50 (HCC44): 934 nM
C[C@@H]1CC[C@@H]([C@](C)(O)Cn2ccnc2)[C@H](OCc2ccccc2)C1 — inhibition (A2780; MTT; 30 µM; 72 h): 39.5%
O=C(c1ccc(Oc2ccc(Br)cc2)c([N+](=O)[O-])c1)C(Cl)Cl — inhibition (NCI-H1650; MTT; 2.5 µM): 96.1%
C=C(F)C(=O)N1CCN(c2nc(OC[C@@H]3CCCN3C)nc3c2CCN(c2cccc4cccc(Cl)c24)C3)C[C@@H]1CC#N — IC50 (UMUC3; ATP luminescence; 3D culture): 8.43 nM
NC(=O)COc1ccc(C(=O)C(Cl)Cl)cc1[N+](=O)[O-] — inhibition (NCI-H1650; MTT; 2.5 µM): 1.51%
C=CC(=O)c1cccnc1Nc1cccc(C(F)(F)F)c1 — GI50 (NCI-H28; CCK-8; 72 h): 5.11 µM
